The source of these data is ChEMBL document CHEMBL3098086, “Synthesis and biological evaluation of α-triazolyl chalcones as a new type of potential antimicrobial agents and their interaction with calf thymus DNA and human serum albumin” (Eur J Med Chem, 2014).

For test [1], the system named is Bacillus. The test is described as follows: Antibacterial activity against Bacillus proteus ATCC 13315 after 24 hrs by twofold serial dilution method. The settings on record: ATCC 13315, 24 h. The class given is functional. A digest of the protocol:
(§1)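 Bacterial strains: S. aureus ATCC 25923, B. subtilis ATCC 21216, M. luteus ATCC 4698, E. coli JM109, P. aeruginosa ATCC 27853, B. proteus ATCC 13315. MICs by two-fold broth microdilution in 96-well plates per NCCLS. Chloromycin and Norfloxacin served as positive controls.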

In test [2] the test system is Pseudomonas aeruginosa. The test is described as follows: Antibacterial activity against Pseudomonas aeruginosa ATCC 27853 after 24 hrs by twofold serial dilution method. The class given is functional. The settings on record: ATCC 27853, 24 h. In short, it runs like this: as §1
For test [3], the system named is Escherichia coli. Description: Antibacterial activity against Escherichia coli JM109 after 24 hrs by twofold serial dilution method. The settings on record: JM109, 24 h. Format: functional. In short, it runs like this: as §1
Test [4] has as its system Salmonella typhi. The test is described as follows: Antibacterial activity against Bacillus typhi after 24 hrs by twofold serial dilution method. The class given is functional, Salmonella enterica subsp. enterica serovar Typhi. The settings on record: Salmonella enterica. A digest of the protocol:
(§2)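 Two-fold broth microdilution per NCCLS recommendations. The MIC was read as the minimum inhibitory concentration. Chloromycin and Norfloxacin served as positive controls. Strains were Bacillus typhi (Gram-negative panel) and methicillin-resistant S. aureus N315.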

Test [5] relates to Micrococcus luteus. The test is described as follows: Antibacterial activity against Micrococcus luteus ATCC 4698 after 24 hrs by twofold serial dilution method. Format: functional. The settings on record: ATCC 4698, 24 h. A digest of the protocol:
as §1

Test [6] has as its system Bacillus subtilis. The test is described as follows: Antibacterial activity against Bacillus subtilis ATCC 21216 after 24 hrs by twofold serial dilution method. The class given is functional. Conditions: ATCC 21216, 24 h. A digest of the protocol:
as §1

Test [7] deals with Staphylococcus aureus. Description: Antibacterial activity against Staphylococcus aureus ATCC 25923 after 24 hrs by twofold serial dilution method. The class given is functional. Conditions: ATCC 25923, 24 h. In short, it runs like this:
as §1

For test [8], the system named is Staphylococcus aureus. The test is described as follows: Antibacterial activity against methicillin-resistant staphylococcus aureus N315 after 24 hrs by twofold serial dilution method. Conditions: N315, 24 h. Format: functional. A digest of the protocol:
as §2

Test [9] relates to Candida. Description: Antifungal activity against Candida mycoderma ATCC 96918 after 24 hrs by micro broth dilution method. Format: functional. The settings on record: ATCC 96918, 24 h. A digest of the protocol:
(§3)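 Fungi: C. albicans ATCC 76615 and C. mycoderma ATCC 96918. MICs by two-fold broth microdilution in 96-well plates per NCCLS. Fluconazole served as positive control.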

Test [10] concerns Candida albicans. The test is described as follows: Antifungal activity against Candida albicans ATCC 76615 after 24 hrs by micro broth dilution method. Format: functional. The settings on record: ATCC 76615, 24 h. A digest of the protocol: as §3
(In broth dilution the organism is exposed to a series of concentrations in liquid medium.)

Converted amounts (≈) assume the structure as drawn.

In the case of `O=C(N[C@H](CO)[C@H](O)c1ccc([N+](=O)[O-])cc1)C(Cl)Cl` [CHLORAMPHENICOL], the MIC (as a rule, the lowest concentration that inhibits growth of the organism) in test [1] stood at 32 µg/mL (≈ 99 µM); in test [2] it was 32 µg/mL (≈ 99 µM); in test [3], 32 µg/mL (≈ 99 µM); in test [4], 32 µg/mL (≈ 99 µM); in [5], 8 µg/mL (≈ 24.8 µM); in test [6], 32 µg/mL (≈ 99 µM). Further, the MIC in [7] and in test [8] was 16 µg/mL (≈ 49.5 µM) in each case.
For `O=C(/C(=C/c1ccccc1)n1cncn1)c1ccc(N2CCCC2)cc1N1CCCC1`, the MIC in test [9] is 4 µg/mL (≈ 9.67 µM); in test [10], 8 µg/mL (≈ 19.3 µM); in test [1], 32 µg/mL (≈ 77.4 µM); in test [2], 32 µg/mL (≈ 77.4 µM); in test [3], 32 µg/mL (≈ 77.4 µM); in test [4], 8 µg/mL (≈ 19.3 µM). Moreover, the MIC in test [5] came to 16 µg/mL (≈ 38.7 µM); in [6], 16 µg/mL (≈ 38.7 µM); in test [7], 32 µg/mL (≈ 77.4 µM); in [8], 16 µg/mL (≈ 38.7 µM).
As for `O=C(/C(=C/c1ccc(Cl)cc1)n1cncn1)c1ccc(Cl)cc1`, the MIC in test [9] was 64 µg/mL (≈ 186 µM); in test [10] it was 64 µg/mL (≈ 186 µM); in test [1], 32 µg/mL (≈ 93 µM); in test [2], 8 µg/mL (≈ 23.2 µM); in test [3], 16 µg/mL (≈ 46.5 µM); in test [4], 16 µg/mL (≈ 46.5 µM). In addition, the MIC in test [5] was found to be 64 µg/mL (≈ 186 µM); in [6], 32 µg/mL (≈ 93 µM); in [7], 32 µg/mL (≈ 93 µM); in test [8] it was 32 µg/mL (≈ 93 µM).
`O=C(/C(=C/c1ccccc1)n1cncn1)c1ccc(F)cc1F`: the MIC is 64 µg/mL (≈ 206 µM) in test [9]; 128 µg/mL (≈ 411 µM) in test [10]; 64 µg/mL (≈ 206 µM) in test [1]; 128 µg/mL (≈ 411 µM) in test [2]; 32 µg/mL (≈ 103 µM) in [3]; 32 µg/mL (≈ 103 µM) in test [4]. The MIC is 64 µg/mL (≈ 206 µM) in test [5], 64 µg/mL (≈ 206 µM) in test [6], 32 µg/mL (≈ 103 µM) in test [7] and 64 µg/mL (≈ 206 µM) in test [8].
In the case of `CCn1cc(C(=O)O)c(=O)c2cc(F)c(N3CCNCC3)cc21` [NORFLOXACIN], the MIC in [1] is 8 µg/mL (≈ 25.1 µM); in [2] it was 16 µg/mL (≈ 50.1 µM); in test [3] it was 16 µg/mL (≈ 50.1 µM); in test [4], 4 µg/mL (≈ 12.5 µM); in test [5] it was 2 µg/mL (≈ 6.26 µM); in [6], 1 µg/mL (≈ 3.13 µM). Besides, the minimal inhibitory concentration (MIC) in test [7] was 0.5 µg/mL (≈ 1.57 µM); in test [8], 8 µg/mL (≈ 25.1 µM).
With `O=C(/C(=C/c1ccccc1)n1cncn1)c1ccc(N2CCOCC2)cc1N1CCOCC1`, the MIC in [9] was 64 µg/mL (≈ 144 µM); in [10], 128 µg/mL (≈ 287 µM); in test [1], 64 µg/mL (≈ 144 µM); in test [2] it was 128 µg/mL (≈ 287 µM); in test [3] it was 32 µg/mL (≈ 71.8 µM); in test [4] it was 32 µg/mL (≈ 71.8 µM). For the same molecule, the minimum inhibitory concentration (MIC) in test [5] came out at 64 µg/mL (≈ 144 µM); in test [6] it was 64 µg/mL (≈ 144 µM); in test [7] it was 32 µg/mL (≈ 71.8 µM); in test [8], 64 µg/mL (≈ 144 µM).
Consider `O=C(/C(=C/c1ccccc1)n1cncn1)c1ccc(Cl)cc1`, for which the MIC in test [9] amounted to 64 µg/mL (≈ 207 µM); in test [10], 16 µg/mL (≈ 51.7 µM); in [1], 64 µg/mL (≈ 207 µM); in test [2], 256 µg/mL (≈ 826 µM); in test [3], 128 µg/mL (≈ 413 µM); in [4], 64 µg/mL (≈ 207 µM). The MIC in test [5] was 64 µg/mL (≈ 207 µM); in [6], 64 µg/mL (≈ 207 µM); in [7], 64 µg/mL (≈ 207 µM); in test [8], 32 µg/mL (≈ 103 µM).
Turning to `O=C(/C(=C/c1ccc(F)cc1)n1cncn1)c1ccc(F)cc1F`, the MIC in [9] was found to be 64 µg/mL (≈ 194 µM); in [10] it was 64 µg/mL (≈ 194 µM); in test [1] it was 16 µg/mL (≈ 48.6 µM); in test [2], 32 µg/mL (≈ 97.2 µM); in [3] it was 32 µg/mL (≈ 97.2 µM); in [4], 32 µg/mL (≈ 97.2 µM). Further, the MIC amounted to 32 µg/mL (≈ 97.2 µM) in test [5], 64 µg/mL (≈ 194 µM) in [6], 64 µg/mL (≈ 194 µM) in test [7] and 128 µg/mL (≈ 389 µM) in test [8].
Take `O=C(/C(=C/c1ccc(Cl)cc1)n1cncn1)c1ccc(F)cc1F`: the MIC worked out at 16 µg/mL (≈ 46.3 µM) in [9]; 16 µg/mL (≈ 46.3 µM) in test [10]; 64 µg/mL (≈ 185 µM) in test [1]; 128 µg/mL (≈ 370 µM) in test [2]; 64 µg/mL (≈ 185 µM) in test [3]; 32 µg/mL (≈ 92.6 µM) in [4]. The MIC worked out at 64 µg/mL (≈ 185 µM) in test [5], 32 µg/mL (≈ 92.6 µM) in [6], 16 µg/mL (≈ 46.3 µM) in test [7] and 32 µg/mL (≈ 92.6 µM) in test [8].
